Results as given in paper PMC11937985 (Journal of Clinical Pharmacology, 2024).
Where two headings read alike, the source gives them in different places.

Legend:
[1] = Safety and tolerability assessment in the phase 1 study; assay type: in vivo, human
Outline: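 Healthy postmenopausal smokers and nonsmokers received oral test compound 30 mg on Day 1 after a 10-h fast. Oral fluvoxamine 50 mg was given on Day 3 evening, twice daily on Days 4–9, and on Day 10 morning. On Day 7 the test compound was co-dosed fasted. AEs were recorded from consent to end of study, in all subjects dosed at least once.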

[2] = assay type: in vitro ADME, human; details: preliminary assay; rate of degradation could not be determined precisely
[3] = assay type: in vivo, human
[4] = 20‐ to 60‐mg dose range; cited from earlier work
[5] = fezolinetant 45 mg, pooled 12-week data, cited from earlier work
[6] = fezolinetant + fluvoxamine vs fezolinetant alone

Row | SMILES | dizziness (TEAE), subjects reporting ([1]; 18 subjects) | erythema (TEAE), subjects reporting ([1]; 18 subjects) [%] | orthostatic intolerance (TEAE), subjects reporting ([1]; 18 subjects) | subjects with TEAE considered drug related by the investigator ([1]; 18 subjects) [%] | metabolic stability [2] | Tmax ([3]; female, human, plasma, oral, 30 mg) [h] | tmax, Median [min–max] ([3]; fezolinetant 30 mg + fluvoxamine, nonsmoker n = 9) | tmax, Median [min–max] ([3]; fezolinetant 30 mg + fluvoxamine, smoker n = 9) | tmax, Median [min–max] ([3]; fezolinetant 30 mg alone, nonsmoker n = 9) | tmax, Median [min–max] ([3]; fezolinetant 30 mg alone, smoker n = 9) | increase in half-life on co-administration with fluvoxamine [3, 6] [fold] | increase in total exposure on co-administration with fluvoxamine [3, 6] | exposure decrease by smoking ([3]; smokers vs nonsmokers) | subjects with TEAEs, overall ([1]; all treatment periods, 18 TEAEs, 18 subjects enrolled) [%] | safety and tolerability ([1]; single oral 30-mg dose of fezolinetant co-administered with fluvoxamine, healthy postmenopausal women) | dose dependence of Cmax and total exposure (AUC) [4] | LS mean difference in VMS frequency versus placebo ([5]; current smokers) | LS mean difference in VMS frequency versus placebo ([5]; former/never smokers)
1 | COCCCC/C(=N\OCCN)c1ccc(C(F)(F)F)cc1 [fluvoxamine] | one subject | 11.1 | one subject | 5.6 | – | – | – | – | – | – | – | – | – | – | – | – | – | –
2 | Cc1nsc(-c2nnc3n2CCN(C(=O)c2ccc(F)cc2)[C@@H]3C)n1 [Fezolinetant] | – | – | – | – | highly stable | 1 | 1.50 [1.00‐4.00] h | 1.50 [1.48‐4.00] h | 1.00 [0.983‐2.00] h | 1.00 [1.00‐1.50] h | ~5.6 | approximately 9 fold | about 50% | 44.4 | safe and well tolerated | increased linearly | −3.48 | −2.32
